Key:
[1] = Inhibition of neurosphere formation of […] BXD3752 cells by CCK8 assay; format: functional, cell-based
Method in brief: (§1)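 Neurosphere cultures grown serum-free at 37 °C, 5% CO2 (neurobasal medium, N2/B27, bFGF and EGF 50 ng/mL each, penicillin/streptomycin). BXD lines come from patient-tumour orthotopic xenografts; BT-142 carries endogenous IDH1 R132H and gets extra supplements (PDGF-AA, insulin, transferrin, others). 2000 cells/well were exposed to 0.002, 0.02, 0.2, 2 or 20 μM for up to 13 days. CCK-8 viability was read on days 4, 7, 10 and 13.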

MDCK [2] = assay: Efflux ratio, ratio of permeability from basolateral side over apical to basolateral side in MDCK cells expressing MDR1 at 10 uM incubated at 37 degC for 90 mins by LC/MS/MS method; format: ADME, cell-based, Canis lupus familiaris; conditions: dog, 1.5 h
Method in brief: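 MDCK-MDR1 monolayers (passage 24–33, seeded at 60000 cells/cm² on Transwell filters) were used 3–4 days post-seeding if TEER stayed >1000 Ω·cm². After 30 min preincubation in HBSS/50 mM HEPES pH ≈7.4, compound was added to the donor side (10 μM initial, 0.1% DMSO) A→B or B→A, 37 °C, 90 min. LC-MS/MS SRM quantification; Papp = dQ/dt/(A·C0).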

[3] = Inhibition of neurosphere formation of […] BXD4687 cells by CCK8 assay; format: functional, cell-based; method in brief: as §1
MDCK [4] = assay: Permeability from apical to basolateral side in MDCK cells expressing MDR1 at 10 uM incubated at 37 degC for 90 mins by LC/MS/MS method; format: ADME, cell-based, Canis lupus familiaris; conditions: dog, 1.5 h
Method in brief: (§2)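 MDCK-MDR1 monolayers were used 3–4 days after seeding on 0.4 μm Transwell filters, only if TEER exceeded 1000 Ω·cm² before and after the run. They were preincubated 30 min in HBSS with 50 mM HEPES, pH ≈ 7.4. Donor got 10 μM compound (final, 0.1% DMSO), then 90 min at 37 °C. Both sides were sampled and quantified by LC-MS/MS SRM. Papp = dQ/dt/(A·C0).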

[5] = Inhibition of neurosphere formation of human BT142 cells by CCK8 assay; format: functional, cell-based; method in brief: as §1
[6] = Inhibition of cell proliferation of human WI38 cells by CCK8 assay; format: functional, cell-based; conditions: WI-38
[7] = Inhibition of neurosphere formation of human BT142 cells at 2 uM by CCK8 assay; format: functional; method in brief: as §1
MDCK [8] = assay: Permeability from basolateral to apical side in MDCK cells expressing MDR1 at 10 uM incubated at 37 degC for 90 mins by LC/MS/MS method; format: ADME, cell-based, Canis lupus familiaris; conditions: dog, 1.5 h; method in brief: as §2
[9] = Inhibition of neurosphere formation of human BT142 cells at 20 uM by CCK8 assay; format: functional
Method in brief: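 BT-142 glioma cells (endogenous IDH1 R132H) grown as neurospheres in serum-free neurobasal/N2/B27 medium with bFGF, EGF, PDGF-AA and other supplements. 2000 cells/well treated for up to 13 days. Viability by CCK-8 at days 4, 7, 10 and 13.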

[10] = Cytotoxicity against human HT1080 cells up to 30 uM; format: cell-based; conditions: ht-1080
[11] = molecular target: Isocitrate dehydrogenase [NADP] cytoplasmic (Homo sapiens, UniProt O75874, R132H); assay: Inhibition of human IDH1 R132H mutant expressed in Escherichia coli BL21-CodonPlus assessed as reduction in NADPH consumption
Isocitrate dehydrogenase [NADP] cytoplasmic (Homo sapiens, UniProt O75874, R132H), sequence (O75874 2-414 R132H limits assumed): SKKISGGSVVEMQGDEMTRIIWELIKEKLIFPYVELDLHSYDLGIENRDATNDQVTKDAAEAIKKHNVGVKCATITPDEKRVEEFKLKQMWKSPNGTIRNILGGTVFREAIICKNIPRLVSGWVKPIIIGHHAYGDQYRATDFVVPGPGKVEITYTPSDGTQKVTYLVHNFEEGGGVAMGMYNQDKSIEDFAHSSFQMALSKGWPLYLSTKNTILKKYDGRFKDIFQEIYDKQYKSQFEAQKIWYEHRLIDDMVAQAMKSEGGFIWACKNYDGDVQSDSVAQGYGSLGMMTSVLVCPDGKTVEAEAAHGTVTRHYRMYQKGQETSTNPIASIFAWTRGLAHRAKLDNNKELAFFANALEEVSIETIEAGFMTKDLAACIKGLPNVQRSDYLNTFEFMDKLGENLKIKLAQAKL

[12] = molecular target: Isocitrate dehydrogenase [NADP] cytoplasmic (Homo sapiens, UniProt O75874); assay: Inhibition of wild type human IDH1 expressed in Escherichia coli BL21-CodonPlus assessed as NADPH production
Isocitrate dehydrogenase [NADP] cytoplasmic (Homo sapiens, UniProt O75874), sequence (O75874 whole entry): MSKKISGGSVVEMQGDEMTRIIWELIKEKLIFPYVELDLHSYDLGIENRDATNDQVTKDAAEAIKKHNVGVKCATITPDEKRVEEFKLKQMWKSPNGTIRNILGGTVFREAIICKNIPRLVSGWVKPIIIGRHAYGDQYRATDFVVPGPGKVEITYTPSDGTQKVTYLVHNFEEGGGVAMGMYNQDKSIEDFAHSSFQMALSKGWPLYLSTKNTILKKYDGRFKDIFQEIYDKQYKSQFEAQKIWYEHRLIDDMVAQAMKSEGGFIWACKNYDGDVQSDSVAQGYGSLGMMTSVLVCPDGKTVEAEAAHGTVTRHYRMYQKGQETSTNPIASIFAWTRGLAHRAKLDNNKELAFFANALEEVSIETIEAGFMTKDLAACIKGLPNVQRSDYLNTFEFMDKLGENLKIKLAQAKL

[13] = Selectivity index, ratio of EC50 for human BXD4687 cells to EC50 for human BT142 cells
[14] = Selectivity index, ratio of EC50 for human BXD3752 cells to EC50 for human BT142 cells

In the case of `Cc1ccccc1C(C(=O)NC1CCCCC1)N(C(=O)Cn1ccnc1C)c1cccc(F)c1` (configuration not stated), the EC50 [1] is reported as > 20 µM, the Ratio (MDCK [2]) is reported as 72.6 and the EC50 [3] is reported as > 20 µM. The permeability (MDCK [4]) was 0.15 ×10⁻⁶ cm/s, the EC50 [5] was > 20 µM and the EC50 [6] was > 50 µM. It also gave an inhibition at 2 µM [7] of 40%, a permeability (MDCK [8]) of 10.4 ×10⁻⁶ cm/s and an inhibition at 20 µM [9] of 40%.

Compound `Cc1cc(Cc2ccccc2)n(O)c(=O)c1` has an EC50 [1] of 5.9 µM, an EC50 [3] of 6.8 µM and a permeability (MDCK [4]) of 5.45 ×10⁻⁶ cm/s. The EC50 [5] was 0.37 µM, the Activity [10] was “Non-toxic” and the permeability (MDCK [8]) was 6.34 ×10⁻⁶ cm/s.

In the case of `Cc1cc(Cc2ccc(O)cc2)n(O)c(=O)c1`, the Activity [10] is reported as “Non-toxic”.

In the case of `O=c1cccc(Cc2ccccc2)n1O`, the Activity [10] is reported as “Non-toxic”.

In the case of `CC(C)c1cc(Cc2ccccc2)n(O)c(=O)c1`, the Activity [10] is reported as “Non-toxic”.

Compound `Cc1cc(Cc2ccccc2O)n(O)c(=O)c1` has a Ki [11] of 0.65 µM.

In the case of `O=c1ccc(CCc2ccccc2)cn1O`, the Ki [11] is reported as > 50 µM.

For `O=c1ccc(CCCc2ccccc2)cn1O`, the Ki [11] was > 50 µM.

For `O=c1ccc(Oc2ccccc2)cn1O`, the Ki [11] was 46 µM.

For `O=C(NO)c1ccc(=O)n(O)c1`, the Ki [11] was > 50 µM.

In the case of `O=C(NCc1ccccc1)c1ccc(=O)n(O)c1`, the Ki [11] is reported as > 50 µM.

In the case of `O=C(Cc1ccccc1)Nc1ccc(=O)n(O)c1`, the Ki [11] is reported as > 50 µM.

With `O=c1cccc(-c2ccccc2)n1O` the Ki [11] was > 50 µM.

With `CC(c1ccccc1)c1cccc(=O)n1O` (configuration not stated) the Ki [11] was > 50 µM.

`O=c1cccc(CCc2ccccc2)n1O` showed a Ki [11] of 10 µM.

With `COC(=O)c1ccc(CCc2cccc(=O)n2O)cc1` the Ki [11] was 27 µM.

In the case of `O=C(NO)c1cccc(=O)n1O`, the Ki [11] is reported as 4.5 µM and the Ki [12] is reported as > 50 µM.

Work on `Cc1cc(COc2ccccc2)n(O)c(=O)c1` yielded a Ki [11] of 0.87 µM.

In the case of `Cc1ccn(O)c(=O)c1Cc1ccccc1`, the Ki [11] is reported as 9.5 µM.

`COc1cccc(Cc2c(C)ccn(O)c2=O)c1` showed a Ki [11] of 16.2 µM.

Compound `Cc1ccn(O)c(=O)c1Cc1cccc(O)c1` has a Ki [11] of 13.6 µM.

With `O=c1cc(O)cc(Cc2ccccc2)n1O` the Ki [11] was 0.38 µM and the Activity [10] was “Non-toxic”.

Compound `COc1cc(Cc2ccccc2)n(O)c(=O)c1` has a Ki [11] of 5.5 µM.

`O=c1cc(CO)cc(Cc2ccccc2)n1O` showed a Ki [11] of 5.6 µM.

Compound `CC(=O)OCc1cc(Cc2ccccc2)n(O)c(=O)c1` has a Ki [11] of 4.5 µM.

Work on `COc1ccc(Cc2cc(C)cc(=O)n2O)cc1` yielded a Ki [11] of 0.56 µM.

For `COc1cccc(Cc2cc(C)cc(=O)n2O)c1`, the EC50 [1] was 2.5 µM, the Ratio (MDCK [2]) was 1.7 and the EC50 [3] was 1.2 µM. For the same compound, the permeability (MDCK [4]) was 5.39 ×10⁻⁶ cm/s, the EC50 [5] was 0.63 µM and the EC50 [6] was > 50 µM. The Ki [11] was 0.15 µM, the Activity [10] was “Non-toxic” and the permeability (MDCK [8]) was 8.88 ×10⁻⁶ cm/s. The Ki [12] was > 30 µM.

`Cc1cc(Cc2cccc(O)c2)n(O)c(=O)c1` showed an EC50 [1] of 6.2 µM, an EC50 [3] of 7.5 µM and an EC50 [5] of 1.8 µM. For the same compound, the EC50 [6] was > 50 µM, the Ki [11] was 0.14 µM and the Activity [10] was “Non-toxic”. The Ki [12] was > 30 µM.

`COc1ccccc1Cc1cc(C)cc(=O)n1O` gave a Ki [11] of 0.49 µM.

For `Cc1cc(Cc2cccc(F)c2)n(O)c(=O)c1`, the Ki [11] was 2.2 µM.

Work on `Cc1cc(Cc2c(F)c(F)c(F)c(F)c2F)n(O)c(=O)c1` yielded a Ki [11] of 2.2 µM.

For `Cc1cc(Cc2ccc(C#N)cc2)n(O)c(=O)c1`, the Ki [11] was 12.5 µM.

Compound `Cc1cc(Cc2cccc(C#N)c2)n(O)c(=O)c1` has a Ki [11] of 1.6 µM.

With `Cc1cc(Cc2cccc(C(=O)O)c2)n(O)c(=O)c1` the Ki [11] was > 50 µM.

For `Cc1cc(Cc2cccc(C(N)=O)c2)n(O)c(=O)c1`, the Ki [11] was 8.5 µM.

Compound `Cc1cc(Cc2ccc(C(F)(F)F)cc2)n(O)c(=O)c1` has a Ki [11] of 3.2 µM.

Compound `Cc1cc(C)cc(Cc2cc(C)cc(=O)n2O)c1` has a Ki [11] of 3.1 µM.

In the case of `Cc1cc(Cc2ccsc2)n(O)c(=O)c1`, the Ki [11] is reported as 0.95 µM.

Compound `Cc1cc(Cc2cccc(-c3ccccc3)c2)n(O)c(=O)c1` has a Ki [11] of 0.6 µM.

`Cc1cc(Cc2ccc(Oc3ccccc3)cc2)n(O)c(=O)c1` gave a Ki [11] of 0.75 µM.

For `Cc1cc(Cc2cccc3ccccc23)n(O)c(=O)c1`, the Ki [11] was 0.95 µM.

With `COc1ccc2c(Cc3cc(C)cc(=O)n3O)cccc2c1` the Ki [11] was 40.5 µM.

Work on `Cc1cc(Cc2cccc3cc(O)ccc23)n(O)c(=O)c1` yielded a Ki [11] of 27.5 µM.

In the case of `Cc1cc(Cc2cc3ccccc3s2)n(O)c(=O)c1`, the Ki [11] is reported as 22.5 µM.

In the case of `COc1ccc(-c2ccc(Cc3cc(C)cc(=O)n3O)cc2)cc1`, the EC50 [1] is reported as 2.8 µM, the EC50 [3] is reported as 7.6 µM and the “Ratio EC50” value [13] is reported as >10. For the same compound, the EC50 [5] was 0.26 µM, the EC50 [6] was > 50 µM and the Ki [11] was 0.34 µM. The Activity [10] was “Non-toxic”, the Ki [12] was 14 µM and the “Ratio EC50” value [14] was >10.

`Cc1cc(Cc2ccc(-c3ccc(O)cc3)cc2)n(O)c(=O)c1` gave an EC50 [1] of 5.1 µM, an EC50 [3] of 16 µM and an EC50 [5] of 0.69 µM. For the same compound, the EC50 [6] was > 50 µM, the Ki [11] was 0.25 µM and the Activity [10] was “Non-toxic”. For the same compound, the Ki [12] was 15.2 µM.

For `COc1cccc(-c2ccc(Cc3cc(C)cc(=O)n3O)cc2)c1`, the Ki [11] was 0.14 µM, the Activity [10] was “Non-toxic” and the Ki [12] was 13 µM.

`Cc1cc(Cc2ccc(-c3cccc(O)c3)cc2)n(O)c(=O)c1` gave a Ki [11] of 0.27 µM.

`Cc1cc(Cc2cc(-c3ccccc3)cc(-c3ccccc3)c2)n(O)c(=O)c1` gave a Ki [11] of 0.3 µM.

`Cc1cc(Cc2ccccc2)n(N)c(=O)c1` gave a Ki [11] of 3.8 µM.

With `O=c1ccc(-c2ccccc2)cn1O` [1-HYDROXY-5-PHENYLPYRIDIN-2(1H)-ONE] the Ki [11] was 50 µM.

With `Cc1cc(C2CCCCC2)n(O)c(=O)c1` [CICLOPIROX] the Ki [11] was > 50 µM.

For `Cc1cc(C)n(O)c(=O)c1` [METIPIROX], the Ki [11] was > 50 µM.

In the case of `Cn1nnc2c(C(N)=O)ncn2c1=O` [TEMOZOLOMIDE], the EC50 [1] is reported as > 50 µM, the EC50 [3] is reported as > 50 µM and the EC50 [5] is reported as > 50 µM.

Source: ChEMBL document CHEMBL3351758, “Inhibition of cancer-associated mutant isocitrate dehydrogenases: synthesis, structure-activity relationship, and selective antitumor activity” (J Med Chem, 2014)
